An excerpt weighted towards active compounds, which were near 1.4% of everything screened.
NS3 helicase inh – HCV NS3 helicase inhibition. NS3 helicase DNA unwinding, Cy5 molecular beacon fluorescence. inhibition, % at 10.9 µM. actives 0.56% (n = 290,000);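 active means inhibition above the mean of all tested compounds plus 3 SD, set per campaign, cut at about 35% in these data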;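 further: 0% = DMSO wells and 100% = thioflavine S control wells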
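Assay system: hepatitis C virus NS3 helicase domain fragment enzyme. Also added: annealed dual-labelled DNA beacon duplex, ATP-started. Timing: 1 h reaction at 25 °C, ATP-initiated. Technique: Cy5 fluorescence at 0 and 60 min, beacon hairpin quenching. Evaluation: % inhibition of unwinding. Replication: one well per compound.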
EBNA-1 inh – blocks EBNA-1 binding to DNA; inhibition, % at 14.8 µM; AID 1950; EBNA-1 DNA binding, fluorescence polarization; actives 0.34% (n = 300,000); in the data active means inhibition above about 28%
ZTA DNA inh – counter-screen for EBNA-1 inhibitors: inhibitors of Epstein-Barr virus ZTA; actives 0.15% (n = 320,000); P03206; inhibition, % at 11 µM; ZTA-DNA binding, fluorescence polarization; AID 2234; in the data active means inhibition above about 33%
Target sequence (P03206 whole entry, looked up): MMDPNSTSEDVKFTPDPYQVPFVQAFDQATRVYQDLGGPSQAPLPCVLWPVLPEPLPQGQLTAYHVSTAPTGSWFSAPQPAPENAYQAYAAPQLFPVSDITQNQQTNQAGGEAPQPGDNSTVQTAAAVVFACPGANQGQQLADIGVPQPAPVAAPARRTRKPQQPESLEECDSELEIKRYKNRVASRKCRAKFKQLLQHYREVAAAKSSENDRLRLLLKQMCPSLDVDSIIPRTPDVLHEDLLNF
UBC9 SUMO inh – inhibitors of human SUMOylation (UBC9); P63279; HTRF SUMOylation assay, SAE1/SAE2 + UBC9, in vitro; inhibition, % at 35 µM; actives 0.36% (n = 290,000); in the data active means inhibition above about 50%, passing the limit was not always enough
Target sequence (P63279 whole entry, looked up): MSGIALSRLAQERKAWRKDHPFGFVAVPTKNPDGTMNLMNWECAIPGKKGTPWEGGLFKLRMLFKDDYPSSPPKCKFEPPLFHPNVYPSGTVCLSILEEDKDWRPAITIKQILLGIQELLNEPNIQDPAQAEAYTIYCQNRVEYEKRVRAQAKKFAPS
HCV core dimer – blocks dimerization of HCV core protein; TR-FRET GST/Flag-core106 dimerization, 1536-well; inhibition, % at 5 µM; actives 0.33% (n = 300,000);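 active means inhibition above the mean of all tested compounds plus 3 SD, set per screening campaign, cut at about 45% in these data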
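Assay system – GST-tagged and Flag-tagged HCV core protein residues 1-106 · Quantity – core106 proteins, GST 13.5 nM and Flag 17 nM · Benchmarks – unlabelled core106 and no-GST-core106 wells · Read-out basis – percent inhibition of core106 dimerization signal · Detection – time-resolved FRET, ex 340 nm, em 617 and 671 nm · Schedule – 4 h at 22.5 °C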
An asterisk follows results filed as active; x = not tested or not shown.

SMILES | NS3 helicase inh | EBNA-1 inh | ZTA DNA inh | UBC9 SUMO inh | HCV core dimer
CC(C)C(NC(=O)OCc1ccccc1)C(=O)OCC(=O)NCc1ccco1 (stereo not drawn) | 20 | -4 | 5 | -5 | 75*
Nc1ccc2oc(-c3cccs3)nc2c1 | 2 | -8 | -3 | 56* | 0
CC(=O)c1ccc(NC(=O)CN2C(=O)/C(=C/C=C/c3ccccc3)SC2=S)cc1 | 27 | -15 | -6 | 38 | 65*
Cc1ccc(-n2cccc2/C=C2/C(=N)N3C(=NC2=O)SN=C3S(C)(=O)=O)cc1 | 25 | -2 | 2 | 32 | 57*
CCOC(=O)c1c(-c2ccc(-c3ccccc3)cc2)csc1NC(=O)C1C2CCC(O2)C1C(=O)O (stereo not drawn) | 19 | 10 | 14 | 15 | 46*
CCOC(=O)c1noc(C)c1C(=O)Nc1nc(C)cc(C)n1 | 10 | 8 | 8 | -8 | 1
Cc1ccc(C)c(OCC(=O)NNC(=O)CCN2CCN(c3ccccc3)CC2)c1 | x | x | -4 | x | x
Nn1c(Nc2ccccc2)nc2sc3c(c2c1=O)CCC3 | -9 | x | x | -10 | x
Cn1ccnc1SCC(=O)Nc1sccc1C#N | 9 | 0 | -4 | 28 | 71*
Cc1cccc(-n2ccc(=O)c(C(=O)Nc3ccc(S(=O)(=O)N4CCOCC4)cc3)n2)c1 | -3 | -6 | -1 | 7 | 3
Cc1csc2c(N3CCN(C(=S)Nc4ccc(C(F)(F)F)cc4)CC3)ncnc12 | 2 | -12 | -17 | -2 | -1
CCCCN(C(=O)CCCc1nc2ccccc2c(=O)[nH]1)c1c(N)n(CCCC)c(=O)[nH]c1=O | -5 | 5 | -4 | 3 | -1
COc1cc(C2Nc3cccc4cccc(c34)N2)ccc1OC(C)=O | 0 | -7 | -5 | 64* | -5
COc1ccc(CCn2c(-c3ccco3)nc3nc4ccccc4nc32)cc1 | 7 | 0 | -3 | 34 | 56*
Cc1cc(OCC(=O)NC(Cc2c[nH]c3ccc(O)cc23)C(=O)O)c2c(C)c(C)c(=O)oc2c1 (stereo not drawn) | 12 | -5 | -8 | 24 | 1
Oc1ccc(Cl)cc1C=Nc1ccc2c3c(cccc13)CC2 | 25 | 0 | -14 | 57* | -29
Cc1nn(-c2ccccc2)c2c1C(c1c(C)[nH]c(C#N)c1C)C(C#N)=C(N)O2 (stereo not drawn) | 26 | -3 | -4 | 75* | 3
CC(C)(C)Cc1nnc(NC(=O)Cc2cccs2)s1 | 14 | 15 | 15 | 20 | 51*
COc1cc(C(=O)NCC(c2cccs2)N2CCOCC2)cc(OC)c1OC (stereo not drawn) | x | 4 | -24 | x | -7
COC(=O)c1nc(N)sc1-c1ccc(Cl)c(Cl)c1 | 2 | -3 | 9 | 21 | 1
O=C(Nc1cccn(Cc2cccc(F)c2)c1=O)NC1CCCCC1 | 2 | -15 | 4 | 99* | 1
CCOC(=O)c1cc(-c2ccccc2)sc1NC(=O)COC(=O)c1ccc(Cl)c(S(N)(=O)=O)c1 | 8 | 1 | -8 | 13 | 22
CC(=O)Nc1ccc(S(=O)(=O)Nc2nc3ccccc3nc2Nc2ccc3ccccc3c2)cc1 | 20 | -8 | 6 | 55* | 7
CC1(C)Cc2c(cnn2-c2ccccc2)C(NC(=O)CCN2CCCC2=O)C1 (stereo not drawn) | -5 | -3 | 3 | -8 | -7
COc1ccccc1NC(=O)C1Cc2ccccc2CN1C(=O)c1ccco1 (stereo not drawn) | 8 | 12 | 2 | 0 | 21
SMILES | NS3 helicase inh | EBNA-1 inh | ZTA DNA inh | UBC9 SUMO inh | HCV core dimer
COc1cc(NC(=O)COC(=O)/C=C/c2ccc(OC)c(OC)c2)cc(OC)c1 | -8 | 2 | -8 | -7 | -1
CCSc1nc2sc3c(c2c2nnc(SCC(=O)NCc4ccco4)n12)CCCC3 | 14 | -3 | -11 | x | 58*
CCc1cc[n+](C2=C([O-])c3ccccc3C(=O)/C2=N\S(=O)(=O)c2cccs2)cc1 | 10 | -1 | -5 | 59* | 26
N#C/C(=C\c1cn(Cc2ccc(F)cc2)c2ccccc12)C(=O)NCc1ccco1 | 10 | -1 | -7 | 51* | 14
CCOC(=O)c1ccc(N2C(=O)C3C(C2=O)C(C(=O)c2ccc(Cl)cc2)N2CCCC32)cc1 (stereo not drawn) | 29 | 3 | -4 | 33 | 74*
CCOC(=O)c1c(-c2cccc(C)c2)csc1NC(=O)C1CC=CCC1C(=O)O (stereo not drawn) | 14 | 2 | 2 | 36 | 2
COc1ccc(NC(=O)CN(C)C(=O)c2ccc(OCc3ccccc3)c(OC)c2)cc1 | x | 0 | 7 | x | 2
O=C(Nc1oc2ccccc2c(=O)c1-c1ccc(Br)cc1)c1ccco1 | 16 | -21 | 2 | x | 63*
COCCn1c(SC(C)C(=O)NCC2CCCO2)nc2scc(-c3ccc(F)cc3)c2c1=O (stereo not drawn) | x | 3 | -6 | x | 2
CN(C)c1ccc(C(=O)c2ccccc2)cc1 | 6 | 3 | -11 | 11 | -2
O=C1C=C(N(CCO)Cc2ccccc2)c2ccccc2C1=O | -3 | x | x | 64* | x
CCOCC(=O)Nc1nc(C)cc(C)n1 | -8 | -1 | -8 | 69* | -6
COc1ccc(C(C(=O)NCC2CCCO2)N(C(=O)c2snc(C(N)=O)c2N)c2ccc(C)cc2)cc1OC (stereo not drawn) | 4 | x | x | 11 | x
Cc1c(C(N)=O)sc2ncn(CC(=O)N(C)C3CCCCC3)c(=O)c12 | 4 | 7 | 17 | 6 | 6
O=C(CN1C(=O)/C(=C\c2ccco2)SC1=S)Nc1ccc(O)cc1C(=O)O | 31 | 5 | 28 | 82* | 0
COc1cc(/C=C(\C#N)C(=O)Nc2ccccc2)ccc1OCCN1CCOCC1 | -25 | -6 | 1 | 7 | 1
CCC(C)[C@@H](CN)NCC1(c2ccccc2)CC1 (stereo partly drawn) | x | x | -12 | x | x
CCCCCC#CCC#CCC#CCC#CCCCC(=O)O | 4 | 6 | 19 | 58* | 54*
CSc1ccc(/C=C2\CCn3c2nc2cc(C(=O)O)ccc2c3=O)cc1 | 4 | 2 | -11 | 15 | -15
Cc1cc(C2C(C#N)=C(N)SC(N)=C2C#N)c(C)s1 | 20 | -4 | -3 | 17 | 51*
Cc1ccc(-n2c(SCC(=O)NCc3ccco3)nc3sc4c(c3c2=O)CC(C)(C)SC4)cc1 | 29 | -11 | -2 | 18 | 68*
Oc1c(/C=N/Nc2cccc3cccnc23)ccc2ccccc12 | 22 | 0 | -9 | 66* | -1
CCC1=NNc2cccc3c(OC)ccc1c23 | 3 | -6 | 19 | 59* | 25
C/C=C/C=C\C(=O)Nc1cccc(C2=NOC3(C2)C[C@@H](C(N)=O)N(C(=O)/C(C)=C/C)C3)c1 (stereo partly drawn) | x | 14 | 10 | 2 | 52*
